Where a SMILES comes first, the peptide text is derived from it. [ ]: non-standard residue; d: D form. The star is where a group is joined. dHpg = N[C@@H](C(=O)O)c1ccc(O)cc1; dChg = N[C@@H](C(=O)O)C1CCCCC1; dPhg = N[C@@H](C(=O)O)c1ccccc1; Boc = CC(C)(C)OC(=O)*
How the values were obtained:
[1] = Selectivity was expressed as the ratio is IC 50 of plasmin / thrombin
Summary of the method: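 Ratio of plasmin IC50 to thrombin IC50. Amidolytic assays at 25 °C in 0.1 M Tris-HCl (pH 7.4):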

[2] = Selectivity was expressed as the ratio is IC 50 of t-PA / thrombin
Summary of the method: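 Ratio of t-PA IC50 to thrombin IC50. Amidolytic assays in 0.1 M Tris-HCl (pH 7.4) at 25 °C: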

Plasminogen = Plasminogen (Homo sapiens, UniProt P00747); test: Inhibitory activity against plasmin
Serine protease 1 = Serine protease 1 (Homo sapiens, UniProt P07477); test: Inhibitory activity against trypsin
Summary of the method: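 Trypsin 93 ng/mL hydrolysing Bz-Phe-Val-Arg-pNA 0.125 mg/mL, 0.1 M Tris-HCl pH 7.4, 25 °C. […] Varying peptide concentrations, 5-min preincubation. IC50 is the concentration producing 50% inhibition of activity against a blank control.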

[3] = target: Coagulation factor X (Bos taurus) (UniProt P00743); test: Inhibitory activity against factor Xa
Prothrombin (Bos taurus) = Prothrombin (Bos taurus) (UniProt P00735); test: Inhibitory activity against thrombin

Sequence of Coagulation factor X (Bos taurus) (P00743 whole entry, looked up): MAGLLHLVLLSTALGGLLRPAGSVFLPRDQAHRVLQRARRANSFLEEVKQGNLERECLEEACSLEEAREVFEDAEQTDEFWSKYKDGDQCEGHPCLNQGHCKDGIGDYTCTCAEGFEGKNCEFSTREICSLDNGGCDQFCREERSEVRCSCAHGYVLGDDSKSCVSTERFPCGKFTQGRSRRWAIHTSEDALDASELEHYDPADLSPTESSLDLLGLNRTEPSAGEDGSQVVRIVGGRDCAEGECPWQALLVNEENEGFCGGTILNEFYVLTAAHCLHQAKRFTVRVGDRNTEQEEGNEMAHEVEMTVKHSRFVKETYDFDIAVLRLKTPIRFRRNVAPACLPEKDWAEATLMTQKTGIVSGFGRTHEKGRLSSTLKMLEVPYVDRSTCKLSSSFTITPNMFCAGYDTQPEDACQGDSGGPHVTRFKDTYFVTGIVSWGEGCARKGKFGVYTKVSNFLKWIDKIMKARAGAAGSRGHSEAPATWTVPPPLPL
Sequence of Serine protease 1 (P07477 whole entry): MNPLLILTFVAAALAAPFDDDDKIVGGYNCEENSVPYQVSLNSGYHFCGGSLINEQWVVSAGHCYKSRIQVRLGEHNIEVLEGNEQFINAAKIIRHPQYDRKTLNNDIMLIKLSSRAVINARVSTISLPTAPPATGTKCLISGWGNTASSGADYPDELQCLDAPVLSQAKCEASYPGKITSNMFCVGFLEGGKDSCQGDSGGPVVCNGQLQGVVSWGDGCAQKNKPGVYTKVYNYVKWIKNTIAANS
Sequence of Plasminogen (P00747 97-580 limits assumed): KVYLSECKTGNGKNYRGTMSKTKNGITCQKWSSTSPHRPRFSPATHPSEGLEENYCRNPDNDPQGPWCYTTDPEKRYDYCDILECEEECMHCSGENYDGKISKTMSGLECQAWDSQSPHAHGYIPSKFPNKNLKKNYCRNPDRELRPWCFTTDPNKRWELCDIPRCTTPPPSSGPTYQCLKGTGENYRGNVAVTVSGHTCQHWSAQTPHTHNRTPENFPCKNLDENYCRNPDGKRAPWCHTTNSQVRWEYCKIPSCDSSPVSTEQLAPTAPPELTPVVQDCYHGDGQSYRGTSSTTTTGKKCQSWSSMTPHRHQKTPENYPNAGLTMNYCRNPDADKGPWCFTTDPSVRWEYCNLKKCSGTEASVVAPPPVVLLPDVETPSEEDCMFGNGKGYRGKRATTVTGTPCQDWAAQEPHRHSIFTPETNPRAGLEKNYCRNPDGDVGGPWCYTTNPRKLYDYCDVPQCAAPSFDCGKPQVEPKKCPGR
Sequence of Plasminogen (P00747 581-810 limits assumed): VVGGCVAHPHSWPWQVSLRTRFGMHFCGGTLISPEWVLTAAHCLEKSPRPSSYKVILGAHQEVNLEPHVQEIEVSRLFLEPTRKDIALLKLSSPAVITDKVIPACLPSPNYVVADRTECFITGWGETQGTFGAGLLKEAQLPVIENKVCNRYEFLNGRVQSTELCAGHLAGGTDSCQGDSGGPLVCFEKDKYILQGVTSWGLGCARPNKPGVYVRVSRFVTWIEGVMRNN

| Structure (SMILES) | Selectivity ratio [1] | Selectivity ratio [2] | IC50 (Plasminogen) [nM] | IC50 (Serine protease 1) [nM] | IC50 [3] [nM] | IC50 (Prothrombin (Bos taurus)) [nM] |
| --- | --- | --- | --- | --- | --- | --- |
| CC(C)(C)OC(=O)N[C@H](C(=O)N1CCC[C@H]1C(=O)N[C@H](C=O)CCCN=C(N)N)c1ccc(F)cc1 | 9 | 1100 | 770 | 24 | 6700 | 85 |
| C[C@H](C(=O)N1CCC[C@H]1C(=O)NC(C=O)CCCN=C(N)N)c1ccccc1 (some centres not stated) | 190 | > 100 | – | – | – | – |
| N=C(N)NCCC[C@@H](C=O)NC(=O)[C@@H]1CCCN1C(=O)[C@@H]1NCCc2ccccc21 | – | – | 1500 | 23 | – | 19 |
| CO[C@H](C(=O)N1CCC[C@H]1C(=O)NC(C=O)CCCN=C(N)N)c1ccccc1 (some centres not stated) | 60 | 3400 | 15000 | – | 27000 | 250 |
| CC(C)(C)OC(=O)N[C@@H](C(=O)N1CCC[C@H]1C(=O)N[C@H](C=O)CCCN=C(N)N)c1ccc(F)cc1 | 4 | 600 | 85 | 19 | 1600 | 30 |
| N=C(N)NCCC[C@@H](C=O)NC(=O)[C@@H]1CCCN1C(=O)[C@H]1Cc2ccccc2CN1 | – | – | – | 19 | 4100 | 25 |
| CC[C@H](C(=O)N1CCC[C@H]1C(=O)NC(C=O)CCCN=C(N)N)c1ccccc1 (some centres not stated) | 160 | > 800 | – | – | – | – |
| C[C@@H](C(=O)N1CCC[C@H]1C(=O)NC(C=O)CCCN=C(N)N)c1ccccc1 (some centres not stated) | 8 | – | 41000 | 890 | 81000 | 5100 |
| CC(C)(C)OC(=O)N[C@@H](C(=O)N1CCC[C@H]1C(=O)N[C@H](C=O)CCCN=C(N)N)C1CCCCC1 (Boc-[dChg]-Pro-Arg-aldehyde) | 7 | 190 | 81 | 13 | 81 | 12 |
| CN[C@@H](C(=O)N1CCC[C@H]1C(=O)N[C@H](C=O)CCCN=C(N)N)c1ccccc1 | 30 | 2300 | – | – | – | – |
| CC(C)(C)OC(=O)N[C@@H](C(=O)N1CCC[C@H]1C(=O)N[C@H](C=O)CCCN=C(N)N)c1ccc(O)cc1 (Boc-[dHpg]-Pro-Arg-aldehyde) | 1 | 180 | 94 | 17 | 200 | 89 |
| NC(N)=NCCC[C@@H](C=O)NC(=O)[C@@H]1CCCN1C(=O)[C@H](N)c1ccccc1 (H-[dPhg]-Pro-Arg-aldehyde) | 50 | 2200 | 910 | 19 | 1600 | 18 |
| N=C(N)NCCC[C@@H](C=O)NC(=O)[C@@H]1CCCN1C(=O)C1CCc2ccccc2N1 (some centres not stated) | 5 | 210 | 15000 | 570 | 12000 | 3100 |

Next, values leading:

| Selectivity ratio [1] | Selectivity ratio [2] | IC50 (Plasminogen) [nM] | IC50 (Serine protease 1) [nM] | IC50 [3] [nM] | IC50 (Prothrombin (Bos taurus)) [nM] | Structure (SMILES) |
| --- | --- | --- | --- | --- | --- | --- |
| 30 | 870 | – | – | – | – | CC(C)(C)OC(=O)N[C@@H](C(=O)N1CCC[C@H]1C(=O)NC(C=O)CCCN=C(N)N)c1cccc2ccccc12 (some centres not stated) |
| – | – | 620 | 14 | 1400 | 23 | CC(C)(C)OC(=O)N[C@@H](C(=O)N1CCC[C@H]1C(=O)NC(C=O)CCCNC(=N)N)c1cccc2ccccc12 (some centres not stated) |
| 5 | 560 | 130 | 19 | 1400 | 27 | CC(C)(C)OC(=O)NC(C(=O)N1CCC[C@H]1C(=O)NC(C=O)CCCN=C(N)N)c1cccc(C(F)(F)F)c1 (some centres not stated) |
| 2 | 180 | 150 | 13 | 190 | 73 | CC(C)(C)OC(=O)N[C@@H](C(=O)N1CCC[C@H]1C(=O)N[C@H](C=O)CCCN=C(N)N)c1ccsc1 |
| – | – | 180 | 29 | 210 | 55 | CC(C)(C)OC(=O)N[C@H](C(=O)N1CCC[C@H]1C(=O)NC(C=O)CCCNC(=N)N)c1cccc2ccccc12 (some centres not stated) |
| – | – | 18000 | 180 | 31000 | 94 | C[C@H](C(=O)N1CCC[C@H]1C(=O)NC(C=O)CCCNC(=N)N)c1ccccc1 (some centres not stated) |
| – | – | 180 | 15 | 69 | 28 | CC(C)(C)OC(=O)NC(C(=O)N1CCC[C@H]1C(=O)NC(C=O)CCCNC(=N)N)c1ccc(Cl)c(Cl)c1 (some centres not stated) |
| – | – | 490 | 18 | 2200 | 18 | CN[C@@H](C(=O)N1CCC[C@H]1C(=O)N[C@H](C=O)CCCNC(=N)N)c1ccccc1 |
| 3 | 670 | 55 | 9 | 50 | 18 | CC(C)(C)OC(=O)N[C@@H](C(=O)N1CCC[C@H]1C(=O)NC(C=O)CCCN=C(N)N)c1ccc2ccccc2c1 (some centres not stated) |
| 4 | 20 | 190 | 14 | 1600 | 45 | CC(C)(C)OC(=O)N[C@H](Cc1ccccc1)C(=O)N1CCC[C@H]1C(=O)N[C@H](C=O)CCCN=C(N)N |
| 6 | 1100 | – | – | – | – | CC(C)(C)OC(=O)NC(C(=O)N1CCC[C@H]1C(=O)NC(C=O)CCCN=C(N)N)c1ccc(Cl)c(Cl)c1 (some centres not stated) |
| 6 | 540 | 98 | 9.8 | 260 | 16 | CC(C)(C)OC(=O)N[C@@H](C(=O)N1CCC[C@H]1C(=O)N[C@H](C=O)CCCN=C(N)N)c1ccccc1 (Boc-[dPhg]-Pro-Arg-aldehyde) |
| – | – | 21000 | 350 | 33000 | 130 | CC[C@H](C(=O)N1CCC[C@H]1C(=O)NC(C=O)CCCNC(=N)N)c1ccccc1 (some centres not stated) |
| 3 | – | – | – | – | – | CC(C)(C)OC(=O)N[C@H](C(=O)N1CCC[C@H]1C(=O)NC(C=O)CCCN=C(N)N)c1cccc2ccccc12 (some centres not stated) |

Source: ChEMBL document CHEMBL1126581 (J Med Chem, 1993)
